From ChEMBL document CHEMBL4002619, “Targeting Type 2 Diabetes with C-Glucosyl Dihydrochalcones as Selective Sodium Glucose Co-Transporter 2 (SGLT2) Inhibitors: Synthesis and Biological Evaluation” (J Med Chem, 2017)
Calls of active or inactive are those of the source. No cut-off for these calls is given here.

Columns and labels:
Type in all cases: cell-based
[1] = target: T1, Sodium/glucose cotransporter 2 (Homo sapiens) (UniProt P31639); experiment: Inhibition of human SGLT2 expressed in HEK293 cells assessed as reduction in 2-deoxyglucose uptake at 100 uM pretreated for 10 mins followed by 2-deoxyglucose addition in presence of sodium buffer measured after 1 hr by resazurin dye based fluorescence assay
T1 sequence (whole entry): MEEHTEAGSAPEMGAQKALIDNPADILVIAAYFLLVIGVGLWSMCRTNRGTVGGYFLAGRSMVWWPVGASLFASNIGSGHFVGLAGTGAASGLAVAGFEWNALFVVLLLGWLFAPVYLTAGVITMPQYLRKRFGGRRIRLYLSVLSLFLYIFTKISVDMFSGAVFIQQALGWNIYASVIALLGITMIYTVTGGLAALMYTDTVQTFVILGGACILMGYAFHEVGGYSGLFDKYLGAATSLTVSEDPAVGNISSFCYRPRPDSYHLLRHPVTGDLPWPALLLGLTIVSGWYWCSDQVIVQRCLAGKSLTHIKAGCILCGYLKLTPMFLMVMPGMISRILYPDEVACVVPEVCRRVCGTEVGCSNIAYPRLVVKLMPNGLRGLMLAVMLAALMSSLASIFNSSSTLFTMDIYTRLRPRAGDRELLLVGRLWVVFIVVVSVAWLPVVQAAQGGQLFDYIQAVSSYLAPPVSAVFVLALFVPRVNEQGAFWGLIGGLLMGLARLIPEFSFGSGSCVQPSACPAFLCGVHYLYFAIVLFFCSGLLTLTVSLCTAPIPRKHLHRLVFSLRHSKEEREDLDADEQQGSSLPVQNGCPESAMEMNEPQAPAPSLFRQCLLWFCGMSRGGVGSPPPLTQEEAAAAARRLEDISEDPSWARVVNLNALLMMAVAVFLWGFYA
Method in brief: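 Stably transfected HEK293 expressing human SGLT2 (pCMV6-Neo, G418-selected), 2.0 × 10^4 cells/well, 24 h; 1 h preincubation in KRPH buffer at 37 °C; compound 100 µM; 2-deoxyglucose 1 mM, 1 h at 37 °C; NaOH lysis at 80-85 °C, neutralised; enzymatic cycling (G6PDH, NADP+, diaphorase, 10 µM resazurin, pH 8.2) 15-20 h; fluorescence ex 560/em 590 nm. Mean ± SD, three independent experiments.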

[2] = target: T2, Sodium/glucose cotransporter 1 (Homo sapiens, UniProt P13866); experiment: Inhibition of human SGLT1 expressed in HEK293 cells assessed as reduction in 2-deoxyglucose uptake at 100 uM pretreated for 10 mins followed by 2-deoxyglucose addition in presence of sodium buffer measured after 1 hr by resazurin dye based fluorescence assay; conditions: hek293, 1 h
T2 sequence (P13866 whole entry): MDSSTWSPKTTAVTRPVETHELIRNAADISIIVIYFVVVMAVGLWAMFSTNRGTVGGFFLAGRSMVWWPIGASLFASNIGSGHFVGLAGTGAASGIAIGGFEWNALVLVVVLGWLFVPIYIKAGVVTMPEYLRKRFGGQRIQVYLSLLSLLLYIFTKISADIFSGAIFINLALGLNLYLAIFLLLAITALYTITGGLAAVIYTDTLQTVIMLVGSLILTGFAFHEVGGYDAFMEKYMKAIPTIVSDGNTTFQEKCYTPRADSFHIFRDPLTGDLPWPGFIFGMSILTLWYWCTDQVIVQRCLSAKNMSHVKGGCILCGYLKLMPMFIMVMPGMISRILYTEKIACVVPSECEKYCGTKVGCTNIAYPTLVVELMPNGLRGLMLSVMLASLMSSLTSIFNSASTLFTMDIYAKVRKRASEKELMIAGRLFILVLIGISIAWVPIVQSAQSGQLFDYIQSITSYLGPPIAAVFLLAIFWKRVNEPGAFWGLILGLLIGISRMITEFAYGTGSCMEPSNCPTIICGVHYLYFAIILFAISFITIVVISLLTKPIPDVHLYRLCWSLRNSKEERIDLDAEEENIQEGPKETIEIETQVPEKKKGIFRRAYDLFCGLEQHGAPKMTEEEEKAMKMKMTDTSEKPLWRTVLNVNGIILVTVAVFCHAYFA

HEK293 = experiment: Cytotoxicity in HEK293 cells assessed as cell viability at 100 uM measured after 20 to 24 hrs by Cell-Titer Blue fluorescence assay; conditions: human, hek293, 100 µM
Method in brief: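 HEK293 cells (DMEM, 10% FBS, 37 °C, 5% CO2) seeded 2.0 × 10^4 cells/well 24 h before; compound at 100 µM in triplicate, 20-24 h at 37 °C; CellTiter-Blue 4 h at 37 °C; fluorescence ex 560/em 590 nm; viability as treated/untreated fluorescence ratio, %. DMSO-treated wells run alongside. Mean ± SD of three independent experiments.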

[3] = target: T3, Sodium/glucose cotransporter 2 (Homo sapiens, UniProt P31639); experiment: Inhibition of human SGLT2 expressed in HEK293 cells assessed as reduction in 2-deoxyglucose uptake pretreated for 10 mins followed by 2-deoxyglucose addition in presence of sodium buffer measured after 1 hr by resazurin dye based fluorescence assay
T3 sequence (P31639 whole entry): T1 sequence (whole entry)

[4] = Inhibition of GLUT in HEK293 cells assessed as reduction in 2-deoxyglucose uptake at 100 uM pretreated for 10 mins followed by 2-deoxyglucose addition in presence of choline buffer measured after 1 hr by resazurin dye based fluorescence assay; conditions: human
Method in brief: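 SGLT1 and SGLT2 stable HEK293 lines (G418-selected) assayed in sodium-free buffer, NaCl replaced by choline chloride; compounds at 100 µM; phlorizin and cytochalasin B as controls. 2-deoxyglucose 1 mM, 1 h at 37 °C; lysis in 0.1 M NaOH, 80-85 °C 40 min, neutralised; G6PDH/NADP+/diaphorase/resazurin cycling 15-20 h at 37 °C; resorufin fluorescence ex 560/em 590 nm.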

[5] = Inhibition of GLUT in HEK293 cells assessed as reduction in 2-deoxyglucose uptake pretreated for 10 mins followed by 2-deoxyglucose addition in presence of choline buffer measured after 1 hr by resazurin dye based fluorescence assay; conditions: human
[6] = Inhibition of GLUT in HEK293 cells assessed as reduction in 2-deoxyglucose uptake pretreated for 10 mins followed by 2-deoxyglucose addition in presence of sodium buffer measured after 1 hr by resazurin dye based fluorescence assay; conditions: human

| Structure (SMILES) | inhibition [1] | inhibition (INH) [2] | Activity (HEK293) | IC50 [3] | inhibition (INH) [4] | inhibition (INH) [5] | inhibition (INH) [6] |
| --- | --- | --- | --- | --- | --- | --- | --- |
| CCOc1ccc(Cc2cc([C@@H]3O[C@H](CO)[C@@H](O)[C@H](O)[C@H]3O)ccc2Cl)cc1 [DAPAGLIFLOZIN] | Active | Active |  |  |  |  |  |
| COc1ccc(/C=C/C(=O)c2c(O)cc(O)cc2O)cc1 [4-METHOXYL-2',4',6'-TRIHYDROXYCHALCONE] | Active | Active | Non-Toxic | 18.2 µM | Active |  |  |
| CCOc1ccc(/C=C/C(=O)c2c(O)cc(O)cc2O)cc1 | Active | Active | Non-Toxic | 26 µM | Active |  |  |
| O=C(/C=C/c1ccc(Br)cc1)c1c(O)cc(O)cc1O [4-BROMO-2',4',6'-TRIHYDROXYCHALCONE] | Active | Active | Non-Toxic | 23.5 µM | Active |  |  |
| Cc1ccc(CCC(=O)c2c(O)cc(O)c([C@@H]3O[C@H](CO)[C@@H](O)[C@H](O)[C@H]3O)c2O)cc1 | Active | Active | Non-Toxic | 0.0182 µM | Not Active |  |  |
| COc1ccc(CCC(=O)c2c(O)cc(O)cc2O)cc1 | Active | Active | Non-Toxic | 18.7 µM | Active |  |  |
| C=C1[C@@H](C)[C@H]2[C@H](Cc3ccccc3)NC(=O)[C@]23OC(=O)/C=C/[C@H](O)CCC[C@@H](C)C/C=C/[C@H]3[C@@H]1O [CYTOCHALASIN B] |  |  |  |  |  | Active | Active |
| CCCOc1ccc(CCC(=O)c2c(O)cc(O)c([C@@H]3O[C@H](CO)[C@@H](O)[C@H](O)[C@H]3O)c2O)cc1 | Active | Active | Non-Toxic | 0.0227 µM | Not Active |  |  |
| O=C(/C=C/c1ccccc1)c1c(O)cc(O)cc1O [2',4',6-TRIHYDROXYCHALCONE] | Active |  |  |  |  |  |  |
| O=C(CCc1ccc(O)cc1)c1c(O)cc(O)cc1O[C@@H]1O[C@H](CO)[C@@H](O)[C@H](O)[C@H]1O [PHLORIZIN] | Active |  | Non-Toxic |  |  |  |  |
| O=C(CCc1ccc(O)cc1)c1c(O)cc(O)cc1O [PHLORETIN] | Active |  | Non-Toxic | 18.3 µM | Active |  |  |
| Cc1ccc(/C=C/C(=O)c2c(O)cc(O)cc2O)cc1 | Active | Active | Non-Toxic | 34.1 µM | Active |  |  |
| O=C(CCc1ccccc1)c1c(O)cc(O)cc1O | Active | Active | Non-Toxic | 14.7 µM | Active |  |  |
| O=C(CCc1ccccc1)c1c(O)cc(O)c([C@@H]2O[C@H](CO)[C@@H](O)[C@H](O)[C@H]2O)c1O | Active | Active | Non-Toxic | 0.0198 µM | Not Active |  |  |
| O=C(CCc1ccc(F)cc1)c1c(O)cc(O)cc1O | Active | Active | Non-Toxic | 15.8 µM | Active |  |  |
| O=C(CCc1ccc(O)cc1)c1c(O)cc(O)c([C@@H]2O[C@H](CO)[C@@H](O)[C@H](O)[C@H]2O)c1O | Active | Active | Non-Toxic | 0.0119 µM | Not Active |  |  |
| C=CCOc1ccc(/C=C/C(=O)c2c(O)cc(O)cc2O)cc1 | Active | Active | Non-Toxic | 26.2 µM | Active |  |  |
| CCOc1ccc(CCC(=O)c2c(O)cc(O)cc2O)cc1 | Active | Active | Non-Toxic | 16.7 µM | Active |  |  |
| Cc1ccc(CCC(=O)c2c(O)cc(O)cc2O)cc1 | Active | Active | Non-Toxic | 18 µM | Active |  |  |
| CCCOc1ccc(CCC(=O)c2c(O)cc(O)cc2O)cc1 | Active | Active | Non-Toxic | 16.4 µM | Active |  |  |
| COc1ccc(CCC(=O)c2c(O)cc(O)c([C@@H]3O[C@H](CO)[C@@H](O)[C@H](O)[C@H]3O)c2O)cc1 | Active | Active | Non-Toxic | 0.0213 µM | Not Active |  |  |
| O=C(CCc1ccc(F)cc1)c1c(O)cc(O)c([C@@H]2O[C@H](CO)[C@@H](O)[C@H](O)[C@H]2O)c1O | Active | Active | Non-Toxic | 0.0091 µM | Not Active |  |  |
| CCOc1ccc(CCC(=O)c2c(O)cc(O)c([C@@H]3O[C@H](CO)[C@@H](O)[C@H](O)[C@H]3O)c2O)cc1 | Active | Active | Non-Toxic | 0.0217 µM | Not Active |  |  |
| O=C(/C=C/c1ccc(OCc2ccccc2)cc1)c1c(O)cc(O)cc1O | Active | Active | Non-Toxic | 22.7 µM | Active |  |  |
| O=C(/C=C/c1ccc(F)cc1)c1c(O)cc(O)cc1O [4-FLUORO-2',4',6'-TRIHYDROXYCHALCONE] | Active | Active | Non-Toxic | 51.7 µM | Active |  |  |
